Results reported in ChEMBL document CHEMBL1153616, “Synthesis and antiviral activity of new pyrazole and thiazole derivatives” (Eur J Med Chem, 2009).
Values after ≈ are worked out from the molar mass of the structure shown.

Columns and labels:
[1] = Cytotoxicity against HEL cells assessed as minimum cytotoxic concentration required to cause microscopically detectable alteration in normal cell morphology; format: cell-based; conditions: human
Method in brief: (§1)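 Run in parallel with antiviral assays on uninfected cell cultures; test compounds from 10 mg/ml DMSO stocks in serial dilution. Value is minimum cytotoxic concentration (MCC) producing microscopically detectable alteration of normal cell morphology.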

Human alphaherpesvirus 2 = assay: Antiviral activity against HSV2 G infected in human HEL cells assessed as inhibition of virus-induced cytopathicity after 3 days; format: functional, organism-based; conditions: Human alphaherpesvirus 2, strain G, 72 h
Method in brief: (§2)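 Confluent cell monolayers infected with 100 CCID50 virus; after 2 h adsorption at 37 °C, virus removed and serial compound dilutions added (DMSO stocks 10 mg/ml). Incubated 37 °C for 3 days until complete CPE in untreated virus control. EC50 = concentration protecting 50% of infected cells from viral cytopathogenicity; ">" marks highest concentration tested.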

Vaccinia virus = assay: Antiviral activity against Vaccinia virus infected in human HEL cells assessed as inhibition of virus-induced cytopathicity after 3 days; format: functional, organism-based; conditions: Orthopoxvirus vaccinia, 72 h
[2] = tested on: Vesicular stomatitis virus; assay: Antiviral activity against Vesicular stomatitis virus infected in human HEL cells assessed as inhibition of virus-induced cytopathicity after 3 days; format: functional, organism-based; conditions: 72 h
Human alphaherpesvirus 1 [3] = assay: Antiviral activity against thymidine kinase-deficient ACV-resistant HSV1 KOS infected in human HEL cells assessed as inhibition of virus-induced cytopathicity after 3 days; format: functional, organism-based; conditions: Human alphaherpesvirus 1, KOS, 72 h
Human alphaherpesvirus 1 [4] = assay: Antiviral activity against HSV1 KOS infected in human HEL cells assessed as inhibition of virus-induced cytopathicity after 3 days; format: functional, organism-based; conditions: Human alphaherpesvirus 1, KOS, 72 h
[5] = Cytotoxicity against human HeLa cells assessed as minimum cytotoxic concentration required to cause microscopically detectable alteration in normal cell morphology; format: cell-based; method in brief: as §1
[6] = tested on: Vesicular stomatitis virus; assay: Antiviral activity against Vesicular stomatitis virus infected in human HeLa cells assessed as inhibition of virus-induced cytopathicity after 3 days; format: functional, organism-based; conditions: 72 h
Coxsackievirus B4 [7] = assay: Antiviral activity against Coxsackievirus B4 infected in human HeLa cells assessed as inhibition of virus-induced cytopathicity after 3 days; format: functional, organism-based; conditions: Enterovirus B, 72 h
Method in brief: (§3)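 Confluent cell monolayers infected with 100 CCID50 virus; after 2 h adsorption at 37 °C, virus removed and serial compound dilutions added (DMSO stocks 10 mg/ml). Incubated 37 °C for 3 days until complete CPE in untreated virus control.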

[8] = tested on: Respiratory syncytial virus; assay: Antiviral activity against RSV infected in human HeLa cells assessed as inhibition of virus-induced cytopathicity after 3 days; format: functional, organism-based; conditions: 72 h; method in brief: as §2
[9] = Cytotoxicity against african green monkey Vero cells assessed as minimum cytotoxic concentration required to cause microscopically detectable alteration in normal cell morphology; format: cell-based; conditions: chlorocebus sabaeus; method in brief: as §1
Human respirovirus 3 = assay: Antiviral activity against Parainfluenza virus type 3 infected in african green monkey Vero cells assessed as inhibition of virus-induced cytopathicity after 3 days; format: functional, organism-based; conditions: Human respirovirus 3, Vero, 72 h; method in brief: as §2
[10] = tested on: Mammalian orthoreovirus 1; assay: Antiviral activity against Reovirus 1 infected in african green monkey Vero cells assessed as inhibition of virus-induced cytopathicity after 3 days; format: functional, organism-based; conditions: Mammalian orthoreovirus 1, Vero, 72 h; method in brief: as §2
Sindbis virus = assay: Antiviral activity against Sindbis virus infected in african green monkey Vero cells assessed as inhibition of virus-induced cytopathicity after 3 days postinfection; format: functional, organism-based; conditions: 72 h; method in brief: as §2
Coxsackievirus B4 [11] = assay: Antiviral activity against Coxsackievirus B4 infected in african green monkey Vero cells assessed as inhibition of virus-induced cytopathicity after 3 days; format: functional, organism-based; conditions: Enterovirus B, 72 h; method in brief: as §2
Punta Toro virus = assay: Antiviral activity against Punta Toro virus infected in african green monkey Vero cells assessed as inhibition of virus-induced cytopathicity after 3 days; format: functional, organism-based; conditions: 72 h; method in brief: as §3

| SMILES | MCC [1] [µg/mL] | EC50 (Human alphaherpesvirus 2) [µg/mL] | EC50 (Vaccinia virus) [µg/mL] | EC50 [2] [µg/mL] | EC50 (Human alphaherpesvirus 1 [3]) [µg/mL] | EC50 (Human alphaherpesvirus 1 [4]) [µg/mL] | MCC [5] [µg/mL] | EC50 [6] [µg/mL] | EC50 (Coxsackievirus B4 [7]) [µg/mL] | EC50 [8] [µg/mL] | MCC [9] [µg/mL] | EC50 (Human respirovirus 3) [µg/mL] | EC50 [10] [µg/mL] | EC50 (Sindbis virus) [µg/mL] | EC50 (Coxsackievirus B4 [11]) [µg/mL] | EC50 (Punta Toro virus) [µg/mL] |
| --- | --- | --- | --- | --- | --- | --- | --- | --- | --- | --- | --- | --- | --- | --- | --- | --- |
| Nc1ccn(C[C@@H](CO)OCP(=O)(O)O)c(=O)n1.O.O [CIDOFOVIR] | > 250 | 5 | 10 | > 250 | 5 | 3 |  |  |  |  |  |  |  |  |  |  |
| Cc1ccc(-c2csc(N3N=C(c4ccccc4)CC3c3ccc(OCc4ccccc4)cc3)n2)cc1 (stereo not drawn) | > 100 | > 100 | > 100 | > 100 | > 100 | > 100 | > 100 | > 100 | > 100 | > 100 | 100 | > 20 | > 20 | > 20 | > 20 | > 20 |
| O=C1CSC(N2N=C(c3ccc(Cl)cc3)CC2c2ccc(OCc3ccccc3)cc2)=N1 (stereo not drawn) | 100 | > 20 | > 20 | > 20 | > 20 | > 20 | 100 | > 20 | > 20 | > 20 | 100 | > 20 | > 20 | > 20 | > 20 | > 20 |
| Cc1ccc(C2=NN(c3nc(-c4ccc(C)cc4)cs3)C(c3ccc(OCc4ccccc4)cc3)C2)cc1 (stereo not drawn) | 100 | > 20 | > 20 | > 20 | > 20 | > 20 | > 100 | > 100 | > 100 | > 100 | > 100 | > 100 | > 100 | > 100 | > 100 | > 100 |
| O=c1[nH]c(=O)n([C@H]2C[C@H](O)[C@@H](CO)O2)cc1/C=C/Br [BRIVUDINE] | > 250 | 126 (≈ 378 µM) | 10 (≈ 30 µM) | > 250 | > 250 | 0.08 (≈ 0.24 µM) |  |  |  |  |  |  |  |  |  |  |
| NC(=S)N1N=C(c2ccc(Br)cc2)CC1c1ccc(OCc2ccccc2)cc1 (stereo not drawn) | 100 | > 20 | > 20 | > 20 | > 20 | > 20 | 100 | > 20 | > 20 | > 20 | 100 | > 20 | > 20 | > 20 | > 20 | > 20 |
| Clc1ccc(-c2csc(N3N=C(c4ccccc4)CC3c3ccc(OCc4ccccc4)cc3)n2)cc1 (stereo not drawn) | 100 | > 20 | > 20 | > 20 | > 20 | > 20 | 100 | > 20 | > 20 | > 20 | 100 | > 20 | > 20 | > 20 | > 20 | > 20 |
| Clc1ccc(-c2csc(N3N=C(c4ccc(Br)cc4)CC3c3ccc(OCc4ccccc4)cc3)n2)cc1 (stereo not drawn) | > 100 | > 100 | > 100 | > 100 | > 100 | > 100 | > 100 | > 100 | > 100 | > 100 | > 100 | > 100 | > 100 | > 100 | > 100 | > 100 |
